Source: ChEMBL document CHEMBL4477265, “Design and synthesis of cis-restricted benzimidazole and benzothiazole mimics of combretastatin A-4 as antimitotic agents with apoptosis inducing ability” (Bioorg Med Chem Lett, 2016)
One block for each compound: values may come before it. Active and inactive are the calls of the source. The calls are words filed in the database; no cut-off is given here.

Legend:
[1] = system: A549; test: Antiproliferative activity against human A549 cells after 48 hrs by sulforhodamine B assay; type: functional; conditions: A549, 48 h
[2] = system: HeLa; test: Antiproliferative activity against human HeLa cells after 48 hrs by sulforhodamine B assay; type: functional
[3] = system: DU-145; test: Antiproliferative activity against human DU145 cells after 48 hrs by sulforhodamine B assay; type: functional; conditions: DU-145, 48 h
[4] = system: HepG2; test: Antiproliferative activity against human HepG2 cells after 48 hrs by sulforhodamine B assay; type: functional; conditions: HepG2, 48 h
[5] = molecular target: Tubulin (Sus scrofa) (UniProt P02554+P02550); test: Inhibition of porcine brain tubulin polymerization at 3 uM measured at 1 min interval for 1 hr by fluorescence plate reader assay relative to control
In short: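 Tubulin polymerization followed by fluorescence (excitation 360 nm, emission 420 nm) over 1 h at 37 °C, test agents at 3 μM; inhibition expressed as percentage of polymerization versus untreated control.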

[6] = system: HeLa; test: Cell cycle arrest in human HeLa cells assessed as accumulation at G0 phase at 60 nM after 48 hrs by propidium iodide staining based flow cytometry (reference value: 5.64%); type: functional
[7] = system: HeLa; test: Cell cycle arrest in human HeLa cells assessed as accumulation at S phase at 60 nM after 48 hrs by propidium iodide staining based flow cytometry (reference value: 3.52%); type: functional
[8] = system: HeLa; test: Cell cycle arrest in human HeLa cells assessed as accumulation at G0 phase at 40 nM after 48 hrs by propidium iodide staining based flow cytometry (reference value: 5.64%); type: functional
[9] = system: HeLa; test: Cell cycle arrest in human HeLa cells assessed as accumulation at G1 phase at 40 nM after 48 hrs by propidium iodide staining based flow cytometry (reference value: 73.28%); type: functional
[10] = system: HeLa; test: Cell cycle arrest in human HeLa cells assessed as accumulation at S phase at 40 nM after 48 hrs by propidium iodide staining based flow cytometry (reference value: 3.52%); type: functional
[11] = system: HeLa; test: Cell cycle arrest in human HeLa cells assessed as accumulation at G2/M phase at 40 nM after 48 hrs by propidium iodide staining based flow cytometry (reference value: 17.56%); type: functional
[12] = system: HeLa; test: Induction of inner mitochondrial membrane potential depolarization in isolated mitochondria from human HeLa cells at 40 to 60 nM after 48 hrs by JC-1 staining based fluorescence plate reader assay; type: functional
In short: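 Mitochondria isolated and incubated with JC-1 dye alongside treatment at 40 and 60 nM; red/green fluorescence emission ratio recorded as the index of inner membrane potential, with untreated mitochondria as control.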

[13] = molecular target: Tubulin (Sus scrofa, UniProt P02554+P02550); test: Inhibition of porcine brain tubulin polymerization measured at 1 min interval for 1 hr by fluorescence plate reader assay
[14] = system: HeLa; test: Cell cycle arrest in human HeLa cells assessed as accumulation at G2/M phase after 48 hrs by propidium iodide staining based flow cytometry; type: functional
[15] = system: HeLa; test: Induction of apoptosis in human HeLa cells assessed as caspase-9 activation using AFC-labeled substrate at 40 to 60 nM after 24 to 48 hrs by fluorescence plate reader assay relative to combretastatin A-4
[16] = molecular target: Tubulin (Homo sapiens) (UniProt P68371+Q9H4B7+P0DPH7+P68366+Q13509+Q71U36+P04350+Q3ZCM7+P07437+P68363+Q9BQE3+Q6PEY2+Q13885+Q9BVA1+Q9BUF5); test: Inhibition of tubulin polymerization in human HeLa cells assessed as induction of microtubule disruption at 60 nM after 48 hrs by confocal microscopic analysis; type: cell-based
In short: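 HeLa cells grown on sterile cover slips, exposed 48 h at 60 nM, immunostained with α-tubulin antibody; microtubule network organization examined by confocal imaging.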

[17] = system: HeLa; test: Induction of apoptosis in human HeLa cells assessed as caspase-3 activation using AFC-labeled caspase-3 substrate at 40 to 60 nM after 24 to 48 hrs by fluorescence plate reader assay relative to combretastatin A-4; type: functional
In short: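 HeLa cells exposed at 40 and 60 nM; caspase-3 and caspase-9 activity measured fluorimetrically with conjugated caspase substrates at two time points.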

[18] = system: HeLa; test: Cell cycle arrest in human HeLa cells assessed as accumulation at G1 phase at 60 nM after 48 hrs by propidium iodide staining based flow cytometry (reference value: 73.28%); type: functional
[19] = system: HeLa; test: Cell cycle arrest in human HeLa cells assessed as accumulation at G2/M phase at 60 nM after 48 hrs by propidium iodide staining based flow cytometry (reference value: 17.56%); type: functional

Sequence of Tubulin (Sus scrofa) (P02550 whole entry, looked up): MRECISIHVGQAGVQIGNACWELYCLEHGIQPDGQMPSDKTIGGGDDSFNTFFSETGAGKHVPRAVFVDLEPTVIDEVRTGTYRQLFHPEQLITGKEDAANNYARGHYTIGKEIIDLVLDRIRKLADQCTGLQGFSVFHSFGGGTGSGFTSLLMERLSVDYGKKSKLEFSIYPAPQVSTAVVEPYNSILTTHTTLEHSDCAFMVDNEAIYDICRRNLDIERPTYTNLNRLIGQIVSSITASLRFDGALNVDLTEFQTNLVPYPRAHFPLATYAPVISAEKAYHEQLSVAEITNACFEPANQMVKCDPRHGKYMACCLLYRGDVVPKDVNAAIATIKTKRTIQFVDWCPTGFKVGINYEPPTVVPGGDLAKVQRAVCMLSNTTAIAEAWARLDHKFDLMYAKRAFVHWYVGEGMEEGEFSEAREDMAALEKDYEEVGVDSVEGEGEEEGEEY
Sequence of Tubulin (Sus scrofa) (P02554 whole entry, looked up): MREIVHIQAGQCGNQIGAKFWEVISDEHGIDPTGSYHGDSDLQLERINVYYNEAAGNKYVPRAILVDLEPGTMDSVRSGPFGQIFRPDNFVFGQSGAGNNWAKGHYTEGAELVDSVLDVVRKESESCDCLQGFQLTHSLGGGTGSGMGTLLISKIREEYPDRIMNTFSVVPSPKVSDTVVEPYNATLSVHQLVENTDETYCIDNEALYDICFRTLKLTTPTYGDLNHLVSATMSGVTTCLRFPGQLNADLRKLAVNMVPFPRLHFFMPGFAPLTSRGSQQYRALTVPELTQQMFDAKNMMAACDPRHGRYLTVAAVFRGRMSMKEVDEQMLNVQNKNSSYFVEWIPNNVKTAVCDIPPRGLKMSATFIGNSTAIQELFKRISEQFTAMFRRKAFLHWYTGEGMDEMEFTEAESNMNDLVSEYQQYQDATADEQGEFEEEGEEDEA

Structure (SMILES): COc1ccc(-c2ncccc2-c2nc3ccc(Cl)cc3s2)cc1
- GI50 [1]: 7.9 µM
- GI50 [3]: 0.19 µM
- GI50 [4]: 3.9 µM
- GI50 [2]: 7.7 µM

Structure (SMILES): COc1ccc2nc(-c3cccnc3-c3cc(OC)c(OC)c(OC)c3)sc2c1
- inhibition [5]: 60.1%
- Activity [6]: 25.35%
- Activity [7]: 14.3%
- GI50 [1]: 0.13 µM
- Activity [8]: 13.27%
- Activity [9]: 51.22%
- Activity [10]: 11.86%
- Activity [11]: 23.65%
- Activity [12]: Active
- IC50 [13]: 2.01 µM
- GI50 [3]: 0.18 µM
- GI50 [4]: 0.26 µM
- GI50 [2]: 0.06 µM
- Activity [14]: Dose-dependent effect
- fold change (FC) [15]: 2
- inhibition [16]: Active
- fold change (FC) [17]: 2
- Activity [18]: 19.54%
- Activity [19]: 40.8%

Structure (SMILES): COc1ccc(/C=C\c2cc(OC)c(OC)c(OC)c2)cc1O [COMBRETASTATIN A4]
- Activity [6]: 24.78%
- Activity [7]: 16.44%
- GI50 [1]: 0.06 µM
- Activity [8]: 25.87%
- Activity [9]: 17.92%
- Activity [10]: 17.34%
- Activity [11]: 38.87%
- Activity [12]: Active
- GI50 [3]: 0.07 µM
- GI50 [4]: 0.08 µM
- GI50 [2]: 0.06 µM
- Activity [18]: 17.29%
- Activity [19]: 41.48%

Structure (SMILES): COc1cc(-c2ncccc2-c2nc3ccccc3s2)cc(OC)c1OC
- GI50 [1]: 3.2 µM
- GI50 [3]: 4.1 µM
- GI50 [4]: 3.5 µM
- GI50 [2]: 4.8 µM

Structure (SMILES): COc1cc2nc(-c3cccnc3-c3cc(OC)c(OC)c(OC)c3)sc2cc1OC
- GI50 [1]: 0.5 µM
- GI50 [3]: 0.6 µM
- GI50 [4]: 0.5 µM
- GI50 [2]: 1.6 µM

Structure (SMILES): COc1ccc(-c2ncccc2-c2nc3cc(OC)c(OC)cc3s2)cc1
- GI50 [1]: 59.1 µM
- GI50 [4]: 30.9 µM
- GI50 [2]: 11.3 µM

Structure (SMILES): COc1cc(-c2ncccc2-c2nc3ccccc3[nH]2)cc(OC)c1OC
- GI50 [1]: 4.5 µM
- GI50 [3]: 14.6 µM
- GI50 [4]: 3.5 µM
- GI50 [2]: 2.6 µM

Structure (SMILES): COc1ccc(-c2ncccc2-c2nc3ccc(OC)cc3s2)cc1
- GI50 [1]: 13.3 µM
- GI50 [2]: 8.1 µM

Structure (SMILES): COc1ccc(-c2ncccc2-c2nc3cc(OC)c(OC)cc3s2)cc1OC
- GI50 [1]: 7.58 µM
- GI50 [3]: 5.91 µM
- GI50 [4]: 1.2 µM
- GI50 [2]: 13.5 µM

Structure (SMILES): COc1ccc(-c2ncccc2-c2nc3cc(OC)c(OC)cc3[nH]2)cc1OC
- GI50 [1]: 7.9 µM
- GI50 [3]: 4.19 µM
- GI50 [4]: 1.9 µM
- GI50 [2]: 7.7 µM

Structure (SMILES): COc1ccc(-c2ncccc2-c2nc3ccccc3s2)cc1OC
- GI50 [1]: 0.2 µM
- GI50 [3]: 3.6 µM
- GI50 [4]: 0.7 µM
- GI50 [2]: 1.8 µM

Structure (SMILES): COc1ccc(-c2ncccc2-c2nc3ccccc3[nH]2)cc1OC
- GI50 [3]: 5.8 µM
- GI50 [4]: 12.4 µM

Structure (SMILES): COc1ccc2nc(-c3cccnc3-c3ccc(OC)c(OC)c3)sc2c1
- GI50 [1]: 1.7 µM
- GI50 [3]: 6.8 µM
- GI50 [4]: 2.2 µM
- GI50 [2]: 6.2 µM

Structure (SMILES): COc1cc2nc(-c3cccnc3-c3cc(OC)c(OC)c(OC)c3)[nH]c2cc1OC
- GI50 [1]: 2.5 µM
- GI50 [3]: 0.6 µM
- GI50 [4]: 1.5 µM
- GI50 [2]: 1.7 µM

Structure (SMILES): COc1ccc(S(=O)(=O)Nc2cccnc2Nc2ccc(O)cc2)cc1 [ABT-751]
- GI50 [1]: 1.8 µM
- GI50 [3]: 1.2 µM
- GI50 [4]: 2.8 µM
- GI50 [2]: 4.8 µM

Further lines, with some results ahead:

- GI50 [1]: 18.4 µM
- GI50 [2]: 15.8 µM
Structure (SMILES): FC(F)(F)c1ccc(-c2ncccc2-c2nc3ccc(Cl)cc3[nH]2)cc1

- GI50 [1]: 0.75 µM
- GI50 [3]: 0.21 µM
- GI50 [4]: 0.76 µM
- GI50 [2]: 0.15 µM
Structure (SMILES): COc1ccc2nc(-c3cccnc3-c3cc(C(F)(F)F)ccc3Cl)[nH]c2c1

- GI50 [1]: 19.5 µM
- GI50 [4]: 32.5 µM
- GI50 [2]: 20.4 µM
Structure (SMILES): FC(F)(F)c1ccc(-c2ncccc2-c2nc3ccc(Cl)cc3s2)cc1

- GI50 [1]: 19.5 µM
- GI50 [4]: 42.5 µM
- GI50 [2]: 21.4 µM
Structure (SMILES): COc1ccc(-c2ncccc2-c2nc3cc(OC)c(OC)cc3[nH]2)cc1

- GI50 [1]: 38.2 µM
- GI50 [3]: 32.1 µM
Structure (SMILES): COc1ccc2nc(-c3cccnc3-c3ccc(C(F)(F)F)cc3)[nH]c2c1

- inhibition [5]: 68.3%
- GI50 [1]: 0.091 µM
- IC50 [13]: 1.91 µM
- GI50 [3]: 0.052 µM
- GI50 [4]: 0.079 µM
- GI50 [2]: 0.04 µM
- inhibition [16]: Active
Structure (SMILES): COc1ccc2nc(-c3cccnc3-c3cc(C(F)(F)F)ccc3Cl)sc2c1
- Activity [6]: 20.47%
- Activity [7]: 10.3%
- Activity [8]: 8.13%
- Activity [9]: 43%
- Activity [10]: 24.62%
- Activity [11]: 24.26%
- Activity [12]: Active
- Activity [14]: Dose-dependent effect
- fold change (FC) [15]: 2
- fold change (FC) [17]: 2
- Activity [18]: 15.19%
- Activity [19]: 54.05%

- GI50 [1]: 17 µM
- GI50 [2]: 15.7 µM
Structure (SMILES): COc1ccc2nc(-c3cccnc3-c3ccc(C(F)(F)F)cc3)sc2c1

- GI50 [3]: 34.7 µM
Structure (SMILES): COc1ccc(-c2ncccc2-c2nc3ccc(Cl)cc3[nH]2)cc1

- GI50 [1]: 7.41 µM
- GI50 [3]: 5.49 µM
- GI50 [4]: 15 µM
- GI50 [2]: 4.89 µM
Structure (SMILES): FC(F)(F)c1ccc(Cl)c(-c2ncccc2-c2nc3ccccc3s2)c1

- GI50 [1]: 1.5 µM
- GI50 [3]: 0.29 µM
- GI50 [4]: 0.84 µM
- GI50 [2]: 5 µM
Structure (SMILES): COc1ccc2nc(-c3cccnc3-c3cc(OC)c(OC)c(OC)c3)[nH]c2c1

- GI50 [3]: 19.6 µM
Structure (SMILES): COc1ccc(-c2ncccc2-c2nc3ccc(OC)cc3[nH]2)cc1

- GI50 [1]: 27.6 µM
- GI50 [3]: 12 µM
- GI50 [4]: 44.8 µM
- GI50 [2]: 16.6 µM
Structure (SMILES): COc1ccc2nc(-c3cccnc3-c3ccc(OC)c(OC)c3)[nH]c2c1

- GI50 [1]: 1.5 µM
- GI50 [4]: 1.2 µM
- GI50 [2]: 5.8 µM
Structure (SMILES): FC(F)(F)c1ccc(Cl)c(-c2ncccc2-c2nc3ccc(Cl)cc3s2)c1
